For experiment [1], the target named is T1, Vasopressin receptor (Rattus norvegicus) (UniProt P48974+P30560+Q00788). The experiment in a line: Antivasopressor potency in terms of blood pressure response in rats anesthetized with urethane and pretreated with phenoxybenzamine. In kind it is functional. Put shortly: (§1)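 Rats anesthetized with urethane, pretreated with phenoxybenzamine; blood pressure responses recorded. USP posterior pituitary reference standard as agonist, given intravenously with antagonist. ED (nmol/kg) is the antagonist dose at which 2x units of agonist match the response to x units without antagonist, log-interpolated from doses above and below. In vivo pA2 uses assumed distribution volume 67 mL/kg.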

Experiment [2] concerns the target T2, Vasopressin receptor (Rattus norvegicus, UniProt P48974+P30560+Q00788). The experiment in a line: Antivasopressor potency in terms of negative logarithm of the effective doses divided by the estimated volume of distribution. In kind it is functional. The method, boiled down:
as §1

In experiment [3] the target is T1, Vasopressin receptor (Rattus norvegicus). As to the kind of experiment: Antiantidiuretic potency in terms of measuring changes in urine flow in water-loaded rats under ethanol anesthesia. In kind it is functional. Put shortly: (§2)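 Water-loaded rats under ethanol anesthesia; urine flow followed. USP posterior pituitary reference standard as agonist, all injections intravenous. Effective dose (nmol/kg) is the antagonist dose reducing the response to 2x units of agonist to that of x units alone, interpolated on a log scale between bracketing doses. pA2 = negative log of ED divided by assumed distribution volume 67 mL/kg.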

In experiment [4] the target is T2, Vasopressin receptor. The experiment in a line: Antiantidiuretic potency in terms of negative logarithm of the effective doses divided by the estimated volume of distribution. It counts as functional, Urine. The method, boiled down:
as §2

Numbered stars: 1 amine (or outer) side, 2 acyl side, 3 side chain; on linkers, the order of the positions; unused ones are H or OH. Bridge positions count the residues as written; N and C are the ends. Square brackets hold non-standard residues; d marks the D form. Peptide text beside a SMILES is read from it. X1 = O=C(CC1(S[*:2])CCCCC1)[*:1] Where only a bound is given, the exact number is not on record here.

Broadly, the pA2 is the negative logarithm of the molar antagonist concentration that doubles the agonist concentration needed for the same response.

Take `CCOc1ccc(C[C@H]2NC(=O)CC3(CCCCC3)SSC[C@@H](C(=O)N3CCC[C@H]3C(=O)N[C@@H](CCCN=C(N)N)C(=O)NCC(N)=O)NC(=O)[C@H](CC(N)=O)NC(=O)[C@H]([C@@H](C)CC)NC(=O)[C@H](Cc3ccccc3)NC2=O)cc1`: the ED in experiment [1] and in experiment [3] was 1.2 nM/kg in each case. In addition, the pA2 in experiment [2] is on record as 7.78; in experiment [4], 7.75.
Turning to `CCOc1ccc(C[C@H]2NC(=O)CC3(CCCCC3)SSC[C@@H](C(=O)N3CCC[C@H]3C(=O)N[C@@H](CCCN=C(N)N)C(=O)NCC(=O)NCCN)NC(=O)[C@H](CC(N)=O)NC(=O)[C@H](C(C)C)NC(=O)[C@H](Cc3ccccc3)NC2=O)cc1`, the ED in experiment [1] is 0.32 nM/kg; in experiment [3], 1.2 nM/kg. Moreover, the pA2 in experiment [2] is recorded as 8.33; in experiment [4], 7.82.
In the case of `CCOc1ccc(C[C@H]2NC(=O)CC3(CCCCC3)SSC[C@@H](C(=O)NCCNC(=O)[C@@H](N)CCCN=C(N)N)NC(=O)[C@H](CC(N)=O)NC(=O)[C@H](C(C)C)NC(=O)[C@H](Cc3ccccc3)NC2=O)cc1`, the pA2 is given as 7.95 in experiment [2] and 7.54 in experiment [4].
Regarding `CC[C@H](C)[C@@H]1NC(=O)[C@H](Cc2ccccc2)NC(=O)[C@@H](Cc2ccccc2)NC(=O)CC2(CCCCC2)SSC[C@@H](C(=O)N2CCC[C@H]2C(=O)N[C@@H](CCCN=C(N)N)C(=O)NCC(N)=O)NC(=O)[C@H](CC(N)=O)NC1=O` ([dF]FINCPRG-NH2; linker N-5 via X1), the ED was 0.99 nM/kg in experiment [1] and 0.46 nM/kg in experiment [3]. For the same compound, the pA2 in experiment [2] is reported as 7.86; in experiment [4] it was 8.24.
The corresponding values for `CCOc1ccc(C[C@H]2NC(=O)CC3(CCCCC3)SSC[C@@H](C(=O)N3CCC[C@H]3C(=O)NCCN)NC(=O)[C@H](CC(N)=O)NC(=O)[C@H](C(C)C)NC(=O)[C@H](Cc3ccccc3)NC2=O)cc1` are 0.75 nM/kg, 1.6 nM/kg, 7.95 and 7.64.
For the compound `CCOc1ccc(C[C@H]2NC(=O)CC3(CCCCC3)SSC[C@@H](C(=O)N3CCC[C@H]3C(=O)NCCNC(=O)[C@H](N)CCCCN)NC(=O)[C@H](CC(N)=O)NC(=O)[C@H](C(C)C)NC(=O)[C@H](Cc3ccccc3)NC2=O)cc1`, the pA2 in experiment [2] is 8.08; in experiment [4] it was 7.78.
For `CCOc1ccc(C[C@H]2NC(=O)CC3(CCCCC3)SSC[C@@H](C(=O)NCCNC(=O)[C@H](N)CCCCN)NC(=O)[C@H](CC(N)=O)NC(=O)[C@H](C(C)C)NC(=O)[C@H](Cc3ccccc3)NC2=O)cc1`, in that order: 7.92 and 7.76.
For `CCOc1ccc(C[C@H]2NC(=O)CC3(CCCCC3)SSC[C@@H](C(=O)N3CCC[C@H]3C(=O)N[C@@H](CCCN=C(N)N)C(=O)NCCNC(=O)[C@@H](N)CCCN=C(N)N)NC(=O)[C@H](CC(N)=O)NC(=O)[C@H]([C@@H](C)CC)NC(=O)[C@H](Cc3ccccc3)NC2=O)cc1`, in that order: 8.27 and 8.1.
For `CCOc1ccc(C[C@H]2NC(=O)CC3(CCCCC3)SSC[C@@H](C(=O)N3CCC[C@H]3C(=O)NCCNC(=O)[C@H](N)CCCN)NC(=O)[C@H](CC(N)=O)NC(=O)[C@H](C(C)C)NC(=O)[C@H](Cc3ccccc3)NC2=O)cc1`, in that order: 7.86 and 7.92.
Consider `CCOc1ccc(C[C@H]2NC(=O)CC3(CCCCC3)SSC[C@@H](C(=O)N[C@@H](CCCN=C(N)N)C(=O)NCC(N)=O)NC(=O)[C@H](CC(N)=O)NC(=O)[C@H](C(C)C)NC(=O)[C@H](Cc3ccccc3)NC2=O)cc1`, for which the pA2 in experiment [2] is on record as 8.09; in experiment [4] it was 7.82.
The corresponding values for `CCOc1ccc(C[C@H]2NC(=O)CC3(CCCCC3)SSC[C@@H](C(=O)NCCNC(=O)[C@H](CCCN=C(N)N)NC(=O)[C@@H](N)CCCN=C(N)N)NC(=O)[C@H](CC(N)=O)NC(=O)[C@H](C(C)C)NC(=O)[C@H](Cc3ccccc3)NC2=O)cc1` are 7.93 and 7.61.
For `CCOc1ccc(C[C@H]2NC(=O)CC3(CCCCC3)SSC[C@@H](C(=O)NCCNC(=O)CN)NC(=O)[C@H](CC(N)=O)NC(=O)[C@H](C(C)C)NC(=O)[C@H](Cc3ccccc3)NC2=O)cc1`, in that order: 7.61 and 6.59.
As for `CCOc1ccc(C[C@H]2NC(=O)CC3(CCCCC3)SSC[C@@H](C(=O)N3CCC[C@H]3C(=O)N[C@@H](CCCN=C(N)N)C(=O)NCCN)NC(=O)[C@H](CC(N)=O)NC(=O)[C@H](C(C)C)NC(=O)[C@H](Cc3ccccc3)NC2=O)cc1`, the ED in experiment [1] stood at 0.69 nM/kg; in experiment [3] it was 1.1 nM/kg. Moreover, the pA2 was 8 in experiment [2] and 7.79 in experiment [4].
As to `CCOc1ccc(C[C@H]2NC(=O)CC3(CCCCC3)SSC[C@@H](C(=O)N3CCC[C@H]3C(=O)N[C@@H](CCCN=C(N)N)C(=O)NCCN)NC(=O)[C@H](CC(N)=O)NC(=O)[C@H]([C@@H](C)CC)NC(=O)[C@H](Cc3ccccc3)NC2=O)cc1`, the ED in experiment [1] stood at 0.32 nM/kg; in experiment [3] it was 0.77 nM/kg. For the same compound, the pA2 in experiment [2] is given as 8.33; in experiment [4], 8.
Take `CCOc1ccc(C[C@H]2NC(=O)CC3(CCCCC3)SSC[C@@H](C(=O)NCCN)NC(=O)[C@H](CC(N)=O)NC(=O)[C@H](C(C)C)NC(=O)[C@H](Cc3ccccc3)NC2=O)cc1`: the pA2 in experiment [2] is 8.15; in experiment [4] it was 7.07.
As for `CCOc1ccc(C[C@H]2NC(=O)CC3(CCCCC3)SSC[C@@H](C(=O)N3CCC[C@H]3C(=O)N[C@@H](CCCN=C(N)N)C(=O)NCCNC(=O)[C@@H](N)CCCN=C(N)N)NC(=O)[C@H](CC(N)=O)NC(=O)[C@H](C(C)C)NC(=O)[C@H](Cc3ccccc3)NC2=O)cc1`, the figures for the pA2 in experiment [2] and in experiment [4] were 8.15 and 7.68, respectively.
The corresponding values for `CC(C)[C@@H]1NC(=O)[C@H](Cc2ccccc2)NC(=O)[C@@H](Cc2ccccc2)NC(=O)CC2(CCCCC2)SSC[C@@H](C(=O)NCCNC(=O)[C@@H](N)CCCN=C(N)N)NC(=O)[C@H](CC(N)=O)NC1=O` are 7.64 and 6.91.
The corresponding values for `CC[C@@H](C)[C@H]1NC(=O)CC2(CCCCC2)SSC[C@@H](C(=O)NCCNC(=O)[C@@H](N)CCCN=C(N)N)NC(=O)[C@H](CC(N)=O)NC(=O)[C@H](C(C)C)NC(=O)[C@H](Cc2ccccc2)NC1=O` are 6.16 and 5.8.
For `CCOc1ccc(C[C@H]2NC(=O)CC3(CCCCC3)SSC[C@@H](C(=O)N[C@@H](CCCN=C(N)N)C(=O)NCC(=O)NCCN)NC(=O)[C@H](CC(N)=O)NC(=O)[C@H](C(C)C)NC(=O)[C@H](Cc3ccccc3)NC2=O)cc1`, in that order: 8.05 and 8.03.
Turning to `CCOc1ccc(C[C@H]2NC(=O)CC3(CCCCC3)SSC[C@@H](C(=O)N3CCC[C@H]3C(=O)N[C@@H](CCCN=C(N)N)C(=O)NCC(N)=O)NC(=O)[C@H](CC(N)=O)NC(=O)[C@H](C(C)C)NC(=O)[C@H](Cc3ccccc3)NC2=O)cc1` ([dY](Et)FVNCPRG-NH2; linker N-5 via X1), the ED in experiment [1] is 0.45 nM/kg; in experiment [3], 1.1 nM/kg. Also, the values for the pA2 in experiment [2] and in experiment [4] were 8.22 and 7.81, respectively.
`CCOc1ccc(C[C@H]2NC(=O)CC3(CCCCC3)SSC[C@@H](C(=O)NCCNC(=O)[C@H](N)CCCN)NC(=O)[C@H](CC(N)=O)NC(=O)[C@H](C(C)C)NC(=O)[C@H](Cc3ccccc3)NC2=O)cc1`: the figures for the pA2 in experiment [2] and in experiment [4] were 8.06 and 7.24, respectively.
Regarding `CC[C@H](C)[C@@H]1NC(=O)[C@H](Cc2ccccc2)NC(=O)[C@@H](Cc2ccccc2)NC(=O)CC2(CCCCC2)SSC[C@@H](C(=O)N2CCC[C@H]2C(=O)N[C@@H](CCCN=C(N)N)C(=O)NCC(=O)NCCN)NC(=O)[C@H](CC(N)=O)NC1=O`, the figures for the ED in experiment [1] and in experiment [3] were 1.8 nM/kg and 0.57 nM/kg, respectively. In addition, the pA2 is recorded as 7.58 in experiment [2] and 8.1 in experiment [4].
For `CC[C@H](C)[C@@H]1NC(=O)[C@H](Cc2ccccc2)NC(=O)[C@@H](Cc2ccccc2)NC(=O)CC2(CCCCC2)SSC[C@@H](C(=O)N2CCC[C@H]2C(=O)N[C@@H](CCCN=C(N)N)C(=O)NCCN)NC(=O)[C@H](CC(N)=O)NC1=O`, in that order: 0.88 nM/kg, 0.55 nM/kg, 7.89 and 8.11.
With `CC(C)C[C@H]1NC(=O)CC2(CCCCC2)SSC[C@@H](C(=O)NCCNC(=O)[C@@H](N)CCCN=C(N)N)NC(=O)[C@H](CC(N)=O)NC(=O)[C@H](C(C)C)NC(=O)[C@H](Cc2ccccc2)NC1=O`, the pA2 in experiment [2] is listed as 6.08; in experiment [4], less than 5.5.
For `CCOc1ccc(C[C@H]2NC(=O)CC3(CCCCC3)SSC[C@@H](C(=O)NCCNC(=O)[C@@H](N)CCCN)NC(=O)[C@H](CC(N)=O)NC(=O)[C@H](C(C)C)NC(=O)[C@H](Cc3ccccc3)NC2=O)cc1`, in that order: 7.8 and 7.55.

Values taken from ChEMBL document CHEMBL1125323, “Potent V2/V1a vasopressin antagonists with C-terminal ethylenediamine-linked retro-amino acids” (J Med Chem, 1992).
